Compound activity from PubChem.
Sampled rows, rich in hits. Any-hit rate of the full collection: about 1.1%.
hiPSC survival – enhancers of human iPSC single-cell survival; 360,000 compounds, 0.044% hits; hiPSC single-cell survival, ATPlite luminescence; 100% = ROCK inhibitor wells, 0% = DMSO; survival enhancement, % at 20 µM; AID 602274; in the data active means survival enhancement above about 18%;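 further: cells exposed to compounds for 16 hours before the ATP read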
FAS TE block – FAS thioesterase (human) inhibition. P49327. inhibition, % at 15 µM. 360,000 compounds, 0.67% hits. recombinant FAS-TE, OMFH fluorogenic substrate, fluorescence endpoint;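 active means compounds whose normalised, plate-corrected inhibition of enzyme fluorescence in the single-dose primary screen is 50% or more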
ABCB6 inh MLPCN – human ABCB6 transporter inhibition | 360,000 compounds, 0.19% hits | K562-ABCB6 porphyrin accumulation, flow cytometry, 1 h; active compounds read low | fluorescence ratio to DMSO, % at 10 µM | AID 602162;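 active means fluorescence ratio to DMSO below 75%, the collection mean minus 3 SD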;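 further: signal is porphyrin accumulated inside mitochondria; lower ratio means ABCB6 inhibition with less porphyrin fluorescence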
SENP1 inh – SENP1 (human) catalytic domain inhibition; recombinant SENP1 catalytic domain, CyPet-SUMO1-YPet FRET cleavage; inhibition, % at 10 µM; 360,000 compounds, 0.21% hits; AID 624204;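 active means inhibition at least 30% at 10 µM, raw YFP signal under a set limit, fluorescence ratio 0.5 to 1.5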
Target sequence (Q9P0U3 419-644 limits assumed): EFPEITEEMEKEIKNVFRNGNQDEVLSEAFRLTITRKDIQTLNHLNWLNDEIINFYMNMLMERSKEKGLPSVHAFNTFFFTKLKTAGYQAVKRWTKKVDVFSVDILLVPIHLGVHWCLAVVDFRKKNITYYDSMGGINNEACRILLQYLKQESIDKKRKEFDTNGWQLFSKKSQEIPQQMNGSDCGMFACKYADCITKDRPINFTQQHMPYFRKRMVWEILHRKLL
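System: Recombinant human SENP1 catalytic domain, His6-tagged | Incubation: Enzyme reaction for 50 min at room temperature, dark | Medium: Tris pH 8 with BME, BSA, NP40 and catalase | Also added: 25 nM SUMO1 FRET substrate | Compound: 10 µM single point, 0.5% DMSO | Measured by: FRET fluorescence in CFP and YFP emission channels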
FAS-TE conf – FAS thioesterase (human) inhibition, confirmation; 2,300 compounds, 45% hits; inhibition, % at 15 µM; AID 624325; recombinant FAS-TE, OMFH fluorogenic substrate, fluorescence; shares compounds with FAS TE block;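 active means compounds inhibiting the enzyme by at least 50% at 15 µM in any one of the replicates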
Each line names hits and unclear results; the compound was inactive in the other large screens (follow-up assays come after a bar, where shown).

N#Cc1cc(-c2ccc(Cl)cc2)cn(Cc2c(Cl)cccc2Cl)c1=O	FAS TE block 62 | FAS-TE conf inactive
COc1cc2sc(-c3ccc(S(C)(=O)=O)cc3)c(-c3ccc4c(c3)OCO4)c2cc1OC	FAS TE block 80 | FAS-TE conf inactive
Cc1cc2nc(/N=C(\N)NC(=O)N3c4ccccc4Sc4ccccc43)nc(C)c2cc1C	FAS TE block 62 | FAS-TE conf inactive
O=C(NCCN1C(=O)S/C(=C\c2ccc(Cl)c([N+](=O)[O-])c2)C1=O)C1=COCCO1	FAS TE block 52 | FAS-TE conf inactive
O=C1C=C(c2cc(Cl)cc(Cl)c2)C[C@@H](c2ccc(F)cc2)C1	none
COc1ccc(C/C(N)=N/OC(=O)c2cccc([N+](=O)[O-])c2)cc1	FAS TE block 54 | FAS-TE conf 48
C#CCCOC(=O)Nc1ccccc1	none
C[C@@]12C(=O)Nc3cc(Cl)ccc3C(=O)N1[C@H]1c3cc(Cl)ccc3OC[C@@H]1[C@@H]2c1ccccc1	none
O=C(c1cc(COc2cccc(C(F)(F)F)c2)on1)N1C[C@@H]2CCC[C@H]1C2	FAS TE block 56.2 | FAS-TE conf 24.5
C=CCN(C(=O)CNC(=O)c1ccco1)C(C(=O)NC1CCCC1)c1ccc(OC)cc1 (stereo not drawn)	none
COc1ccc(CCC(=O)OCc2csc(CC(=O)Nc3ccccc3C)n2)cc1	none
COCc1nnc(NC(=O)c2cc(C(=O)OC)cc([N+](=O)[O-])c2)s1	none
CCOC(=O)CN1C(=O)Nc2ccc(Br)cc2C1c1ccccc1 (stereo not drawn)	none
Cc1ccc(S(=O)(=O)N2C[C@H]3[C@H]4C(=O)N(Cc5ccccc5)C(=O)[C@H]4CC(=O)[C@H]3[C@@H]2c2ccccc2Cl)cc1	FAS TE block 85 | FAS-TE conf inactive
Cc1ccc2nc(/N=C(\N)NC(=O)N3c4ccccc4Sc4ccccc43)nc(C)c2c1	FAS TE block 55 | FAS-TE conf inactive
Cc1cccc(OCC(O)Cn2c(N3CCCCC3)nc3c2c(=O)n(C)c(=O)n3C)c1 (stereo not drawn)	none
CCCCCCn1c(=O)c(F)cn(Cc2ccc(OC)c([N+](=O)[O-])c2)c1=O	FAS TE block 58 | FAS-TE conf 57
Cc1cccn2c(=O)c3cc(S(=O)(=O)c4ccc(F)cc4)c(=N)n(Cc4ccco4)c3nc12	none
COCCNc1nc(Nc2ccc(C)cc2C)c2sccc2n1	none
O[C@@H]1CN(CC2CCCCC2)[C@@H](c2ccccc2)C[C@H]1n1cc(-c2ccc(F)cc2)nn1	none
CC1(C(=O)NS(=O)(=O)c2cccc(C#N)c2)CCN1C(=O)c1ccc(C2CCCCC2)cc1 (stereo not drawn)	none
Cc1ccc(S(=O)(=O)ON2C(=O)c3ccccc3C2=O)c(C)c1	FAS TE block 75 | FAS-TE conf 94
C=CCN1C(=O)/C(=C/c2ccc(OC(C)=O)c(OCC)c2[N+](=O)[O-])SC1=S	FAS TE block 75 | FAS-TE conf 46
Cc1c(OCC(=O)N2CCC(C(=O)NCCCC(=O)O)CC2)ccc2c1oc(=O)c1ccccc12	none
O=C(COC(=O)c1cc([N+](=O)[O-])ccc1Cl)NCCc1ccccc1	FAS TE block 76.1 | FAS-TE conf 83.4
C=CCn1c(SCC(=O)N(C)c2c(N)n(Cc3ccccc3)c(=O)[nH]c2=O)nnc1-c1ccccc1OC	none
CCn1c(=N)c(S(=O)(=O)c2ccccc2)cc2c(=O)n3ccccc3nc21	FAS TE block 54.8 | FAS-TE conf inactive
Cc1sc(NC(=O)c2sc3nc4c(C)cccc4cc3c2N)c(C#N)c1C	none
O=C(c1cc(-c2cccs2)nc2ccccc12)N1CCN(c2ccccc2)CC1	FAS TE block 50.5 | FAS-TE conf inactive
CCN(CC)S(=O)(=O)c1ccc(N2CCOCC2)c(NC(=O)C(=O)c2c(-c3ccccc3)cc3ccccn23)c1	FAS TE block 54.0 | FAS-TE conf inactive
COc1ccc(CNC(=O)c2ccc(CS(=O)(=O)c3ccc(Br)cc3)o2)cc1	none
Cc1ccc(S(=O)(=O)N2C[C@H]3[C@H]4C(=O)N(C5CCCCC5)C(=O)[C@H]4CC(=O)[C@H]3[C@@H]2c2cccc3ccccc23)cc1	FAS TE block 97 | FAS-TE conf inactive
FCCCOc1ccc(-c2ccnc(-c3ccccc3)n2)cc1	FAS TE block 53.9 | FAS-TE conf inactive
CC(Oc1cc2oc(=O)c3c(c2cc1Cl)CCCC3)C(=O)NCc1cccnc1 (stereo not drawn)	none
C/C(=N/NC(=O)c1nnn(-c2nonc2N)c1-c1ccccc1)c1ccncc1	none
Cc1cc(C)c(S(=O)(=O)ON2C(=O)c3ccccc3C2=O)cc1C	FAS TE block 91 | FAS-TE conf 95
CCC(=O)N/C(N)=N/c1nc(C)c2cc(OC)ccc2n1	none
CCCN(C)C1CN(Cc2cn(CCCC(=O)OC)nn2)S(=O)(=O)C1 (stereo not drawn)	none
CN(CCC(=O)c1ccccc1)CCC(=O)c1ccccc1	none
CCOC(=O)[C@@H]1[C@H]2COc3cc(OC)ccc3[C@H]2N2C(=O)N(c3cccc(Cl)c3)C(=O)[C@@]12C	FAS TE block 73.9 | FAS-TE conf 48.1
COc1ccc2c(c1)OC[C@H]1[C@H]2N2C(=O)CN(Cc3ccc(Cl)cc3)C(=O)[C@@]2(C)[C@H]1c1ccccc1	FAS TE block 74.9 | FAS-TE conf inactive
CCCCOC(=O)c1nc(Cl)c(Cl)c(N)c1Cl	none
O=C(NCC1CCCO1)c1ccccc1NS(=O)(=O)c1cc([N+](=O)[O-])ccc1Cl (stereo not drawn)	none
Cc1csc(=O)n1CC(=O)OCC(=O)Nc1ccc(F)c(F)c1	none
CC1(C(=O)NS(=O)(=O)c2ccc(C#N)cc2)CCN1C(=O)Cc1ccc(Cl)cc1Cl (stereo not drawn)	FAS TE block 55 | FAS-TE conf 70
COC(=O)c1cc(C(=O)Nc2nnc(C3CC3)s2)cc([N+](=O)[O-])c1	FAS TE block 51 | FAS-TE conf 60
CC1(C(=O)NS(=O)(=O)c2ccccc2C(F)(F)F)CCN1C(=O)CCc1cccs1 (stereo not drawn)	none
Cc1cccc2c1N(C)C(=O)C2=O	none
